Screens deposited in PubChem by Johns Hopkins Ion Channel Center.
MrgX1 agonist: human MrgX1 receptor agonism, primary screen; Q96LB2; MrgX1-HEK293 cells, Fluo-4 calcium fluorescence, agonist mode; stronger effect = higher value; B-score at 10 µM; 310,000 compounds, 0.44% hits; AID 588627;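 active = calcium response B-score plate-corrected fluorescence ratio at least 3 library SD, with starting fluorescence B-score inside 5 SD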
Target sequence (Q96LB2 whole entry, looked up): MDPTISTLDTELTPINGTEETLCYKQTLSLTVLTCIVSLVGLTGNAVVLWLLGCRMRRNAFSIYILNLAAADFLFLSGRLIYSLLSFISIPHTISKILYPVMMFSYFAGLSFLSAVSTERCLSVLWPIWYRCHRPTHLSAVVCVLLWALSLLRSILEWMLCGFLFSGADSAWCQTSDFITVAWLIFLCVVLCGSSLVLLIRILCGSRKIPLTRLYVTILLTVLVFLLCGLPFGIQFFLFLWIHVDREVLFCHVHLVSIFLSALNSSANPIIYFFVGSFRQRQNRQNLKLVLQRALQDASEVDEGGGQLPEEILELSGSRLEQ
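Test system: HEK293 cells stably expressing human MrgX1 receptor; Input: fifteen thousand cells per well; Dosing: compound delivered in addition one of three; Schedule: overnight seeding, then 1 h dark dye loading; Technique: Fluo-4 NW calcium fluorescence; Measure: B-scored fluorescence response ratio; Controls: positive and negative controls per plate.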
MrgX1 allo act: human MrgX1 positive allosteric modulation, primary screen; Q96LB2; MrgX1-HEK293, Fluo-4 calcium flux, FDSS; stronger effect = higher value; B-score at 10 µM; 310,000 compounds, 0.63% hits; AID 588675;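 active = plate-corrected calcium response at least 3 library SD above typical, normal starting fluorescence, not activating the receptor alone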;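 also: compound read alongside a low EC10 to EC30 dose of BAM8-22 agonist; peak minus trough fluorescence over baseline measured at the second addition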
RGS4 inh: inhibitors of human RGS4; P49798; B-score at 10 µM; HEK293 M3R/RGS4 inducible, Fluo-4 calcium flux; stronger effect = higher value; triggered by carbachol at its EC20; AID 463165; 310,000 compounds, 0.45% hits;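 active = B-score, a plate-corrected calcium signal, over three deviations above library mean, with baseline fluorescence within five deviations of library mean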;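 also: RGS4 expression induced by doxycycline in cells with stable M3 receptor; B-score is computed from the integrated fluorescence ratio over baseline after carbachol; higher B-score means a larger calcium signal and so more RGS4 inhibition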
Target sequence (P49798 whole entry, looked up): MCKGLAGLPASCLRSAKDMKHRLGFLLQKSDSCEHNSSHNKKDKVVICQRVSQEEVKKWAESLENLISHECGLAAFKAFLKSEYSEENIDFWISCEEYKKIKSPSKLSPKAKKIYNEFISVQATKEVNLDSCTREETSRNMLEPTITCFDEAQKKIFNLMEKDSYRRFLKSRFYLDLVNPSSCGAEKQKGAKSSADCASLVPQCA
MrgX1 antagonist: blocks BAM8-22 activation of human MrgX1 receptor; MRGX1-HEK293 calcium flux, Fluo-4, BAM8-22 antagonism; stronger effect = lower value; B-score at 10 µM; 310,000 compounds, 1.3% hits; AID 588676;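 active = calcium-response B-score plate-corrected more than 3 library SD below zero, starting fluorescence within 5 deviations, no agonist response on first addition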;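 also: peak minus trough fluorescence over baseline after final BAM8-22 challenge near maximal dose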
RGS4 pot: RGS4 potentiation or activation | HEK293 M3R/inducible RGS4, carbachol calcium flux Fluo4; stronger effect = lower value | B-score at 10 µM | 310,000 compounds, 0.92% hits | AID 463111;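 active = B-score of the integrated calcium signal more than 4 SD below the library mean, with starting fluorescence not abnormally high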;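 also: negative B-score means reduced calcium response which marks RGS4 activation or potentiation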
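test system = M3R-expressing HEK293 line, RGS4 induced by doxycycline | probe or stimulus = carbachol at ECmax as muscarinic agonist stimulus | timing = dye loading 30 min 37 °C, buffer rest 30 min RT | signal = calcium dye Fluo4 fluorescence | evaluation = B score from integrated fluorescence ratio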
A number is an active result; - = inactive; . = not tested or not shown. Shown are actives, neighbours in structure and some others; about 3.5% of the full set was active somewhere.

SMILES | MrgX1 agonist | MrgX1 allo act | RGS4 inh | MrgX1 antagonist | RGS4 pot
O=C(NCCO)C(=O)Nc1cc2c3c(c1)CC(=O)N3CCC2 | - | - | - | - | -
CC(=O)OCC1=C(C(=O)O)N2C(=O)C(NC(=O)C(C)Cn3nc(C)c(Cl)c3C)C2SC1 (configuration not stated) | - | - | - | - | -7.1
Cc1ccccc1Nc1nc(-c2cccnc2)nc2ccccc12 | 42 | - | - | - | -7.2
COC(=O)c1cc(OC)c(OC)cc1NC(=S)N1CCN(C)CC1 | - | - | - | - | -
O=C(COC(=O)c1cnccn1)Nc1ncc(Cl)cc1Cl | - | - | - | - | -
CCCOc1cccc(-c2cc(C(=O)N/N=C/c3cccnc3)c3ccccc3n2)c1 | - | - | - | - | -8.1
CCOc1ccc(CN(C(=O)c2cc3ccccc3oc2=O)C2CCS(=O)(=O)C2)cc1 (configuration not stated) | - | - | - | - | -
COc1ccc(CCNC(=O)c2coc3ccccc3c2=O)cc1 | - | - | - | - | -
O=C1CC(c2ccc(O)c(O)c2)Oc2c1ccc(O)c2O (configuration not stated) | - | - | . | - | .
C[C@]12CC(O)C3C(CCC4=CC(=O)CC[C@@]43C)C1CCC2c1csc(-c2ccccc2)n1 (some centres not stated) | - | - | - | - | -9.6
CCCCCOc1ccc(CSC(=N)N)cc1[N+](=O)[O-] | 49 | - | - | - | -7.8
COc1ccc(CNC(=O)CN(C(=O)c2snc(C(N)=O)c2N)c2ccccc2F)cc1 | - | 6.5 | - | - | -
O=C(NCc1ccc(Cl)s1)C1CCC(=O)N(CCc2cccc(F)c2)C1 (configuration not stated) | - | - | - | - | -
COc1ccc(/C=C2\SC(=O)N(CCNC(=O)Cc3coc4cc(C)ccc34)C2=O)cc1OC | - | - | - | - | -8.49
O=[N+]([O-])c1cc([N+](=O)[O-])c(Oc2cc(F)cc(F)c2)cc1NN1CCCCC1 | - | - | . | - | .
c1ccc(CCNc2ncnc3nc[nH]c23)cc1 | - | - | - | - | -
CCOC(=O)c1ccc(Cl)c(S(=O)(=O)N2CCCC2)c1 | - | - | - | - | -
COc1ccc(CCN(C)C(=O)c2cc(-c3ccccc3)nc3ccc(C)cc23)cc1OC | - | - | - | - | -
O=C(Nc1ccc(S(=O)(=O)N2CCCC2)cc1)c1ccc(OCC2CCCO2)cc1 (configuration not stated) | - | - | - | - | -
Cc1c(C(=O)NNS(=O)(=O)c2ccccc2Cl)sc(=S)n1C | - | - | - | - | -
O=C(/C(=C/c1ccccc1)n1cncn1)c1ccc(Cl)cc1Cl | 27 | - | - | - | -
COc1ccc(-c2noc(CCC(=O)N3CCN(Cc4ccccc4)CC3)n2)cc1 | - | - | - | -5.3 | -
COc1ccc(NC(=O)C2CCCN(CCCc3ccccc3)C2)cc1OCC(C)C (configuration not stated) | - | - | - | - | -
CCN(C(=O)c1cc(S(=O)(=O)N2CCCCC2)c[nH]1)c1ccc(OC)cc1 | - | - | - | - | -
COCc1c(Br)c(C)nc(OCC(=O)N/N=C/c2cc(C)n(-c3ccc([N+](=O)[O-])cc3)c2C)c1C#N | - | - | - | - | -7.9
SMILES | MrgX1 agonist | MrgX1 allo act | RGS4 inh | MrgX1 antagonist | RGS4 pot
CCOC1=C/C(=C/c2c(N)n3oc(C)cc3nc2=O)C=CC1=O | - | 8.6 | - | - | -
Cn1ncc(Cl)c1C(=O)NNC(=O)Nc1cccc2ccccc12 | - | - | - | - | -
Cc1cc(C)cc(N(C(=O)CCC(=O)Nc2ccccn2)C(C(=O)NC(C)C)c2ccc(O)cc2)c1 (configuration not stated) | - | - | - | - | -
COCc1cc(C)nc(NC2CCCCC2)c1C#N | - | - | . | - | .
N#Cc1c(NC(=O)CSc2nc(N)cc(=O)[nH]2)sc2c1CCCCCC2 | - | - | - | - | -
Cc1ccc(S(=O)(=O)NCC(c2cccnc2)N2CCc3ccccc32)cc1 (configuration not stated) | - | - | - | - | -
Cc1cc(C)n2ncc(C(=O)Nc3ccc4c(c3)OCO4)c2n1 | - | - | - | - | -
Cc1ccc(C)c(S(=O)(=O)N2CCN(C(=O)CCCc3c[nH]c4ccccc34)CC2)c1 | - | - | - | - | -
CC(=O)c1ccc(N2C(=O)C3C(C2=O)C(C(=O)c2ccc(Cl)cc2)N2CCCC32)cc1 (configuration not stated) | . | . | - | . | -
CCn1c(-c2ccccc2Cl)nn(CC(=O)NCCc2ccccc2)c1=S | - | 12 | - | - | -
O=C(O)/C=C/c1cn(-c2ccccc2)nc1-c1ccc(-c2ccc([N+](=O)[O-])cc2)o1 | - | - | - | -4.6 | -
CCCC[C@H]1COCCS(=O)(=O)N1Cc1cccc([N+](=O)[O-])c1 | - | - | - | - | -
CCOC(=O)COn1c(-c2cccc(Cl)c2)nc2ccc([N+](=O)[O-])cc21 | - | - | - | -6.2 | -
Cc1ccc(C)c(N2CCN(C(=O)c3ccc(CS(=O)Cc4cccc(Cl)c4)o3)CC2)c1 (configuration not stated) | - | - | - | - | -8.68
Cc1ccc2c(c1)C1(C)C(C(C)(C)N2C=O)C1(Cl)Cl (configuration not stated) | - | 13 | - | - | -
CC1(C)Oc2ccc(C(=O)NN)cc2NC1=O | - | - | - | - | -
CC1=C(C)/C(=N\OS(=O)(=O)c2ccc(C)cc2)C=CC1=O | - | - | . | -5.2 | .
Cc1c(C)n(CCc2c[nH]c3ccccc23)ccc1=O | - | - | - | - | -
Cc1ccc(/C=C/C(=O)c2ccc(O)cc2)cc1 | - | - | - | - | -
O=C(NC1=NCCS1)c1cc(-c2cccc(Br)c2)nc2ccccc12 | - | - | - | - | -
O=C(CSc1nncn1-c1cccnc1)Nc1cccc([N+](=O)[O-])c1 | - | - | - | - | -
Cc1ccc(C2=NS(=O)(=O)N(C)C(C(=O)N3CCOCC3)=C2)cc1 | - | - | - | - | -
CC[C@@H](C)[C@H](CNC)NC[C@@H](Cc1cccc2ccccc12)NCCc1cccc(C(F)(F)F)c1 | - | - | - | - | -9.3
COc1cc(C(O)P(=O)(OCC(C)C)c2ccc(N(C)C)cc2)cc(OC)c1OC (configuration not stated) | - | - | - | - | -
NC(=O)C(CC(=O)O)NC(=O)[C@@H]1CCOc2c(I)cc([N+](=O)[O-])cc2C(=O)N[C@@H](CCC(=O)O)C(=O)N[C@@H](CO)C(=O)N1 (some centres not stated) | - | - | . | -6.1 | .
SMILES | MrgX1 agonist | MrgX1 allo act | RGS4 inh | MrgX1 antagonist | RGS4 pot
NC(=S)NN=C1c2cc(OCCN3CCOCC3)ccc2-c2ccc(OCCN3CCOCC3)cc21 | - | - | - | - | -7.4
CCOC(=O)N1CCN(c2nc(-c3cccs3)nc3ccccc23)CC1 | - | - | - | - | -7.3
O=C(N/N=C\c1cc([N+](=O)[O-])ccc1N1CCOCC1)c1ccccn1 | - | - | - | -4.5 | -
c1ccc(Cc2noc(CN3CCCN(C4Cc5ccccc5C4)CC3)n2)cc1 | - | - | - | - | -6.97
CCC(C)NC(=O)C1CCN(S(=O)(=O)c2cc([N+](=O)[O-])ccc2Cl)CC1 (configuration not stated) | - | - | - | - | -
CN(C)c1ccc(/C=C2\N=C(C(C)(C)C)OC2=O)cc1 | - | - | - | - | -
O=C1OC(c2cccs2)=N/C1=C\c1ccc(-c2cccc(Cl)c2)o1 | - | - | - | -5.1 | -
O=C(OCC(O)COc1ccccc1)c1ccc([N+](=O)[O-])cc1 (configuration not stated) | - | - | - | - | -
CN(CCC#N)C(=O)CC(Cc1ccccc1)C1CCOC(C)(C)C1 (configuration not stated) | - | - | - | - | -
Cc1cccc(-n2cnc3cc([N+](=O)[O-])ccc32)c1 | - | 8.2 | - | - | -
CC(C)Cn1cnc2c(c(-c3ccccc3)c(-c3ccccc3)n2Cc2ccco2)c1=N | - | - | - | - | -11
Cc1cccc(N2N=C(C(=O)Nc3nc(C)cs3)CCC2=O)c1 | - | - | - | - | -
